We go through two compounds from article PMC3597129 (The Journal of antimicrobial chemotherapy, 2008).

For series [1] the following is noted: 2NN study, cited from earlier work.
For series [2] the following is noted: for Individual predictions V/F / Population predictions V/F: 1600/100 mg once daily; for Population predictions V/F: typical 70 kg male.
Series [3] can be described thus: Population pharmacokinetic model fitted to each study site separately. The conditions noted are these: split model, 1600/100 mg once daily; for Population predictions CL/F / Population predictions V/F: typical 70 kg male. In kind it is in vivo, human. The method, boiled down:
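UK sampling: pre-dose to 12 h (24 h if once daily). Thailand: pre-dose to 24 h, 10–15 g fat meal. Plasma from heparinized blood was frozen at −70°C and assayed by HPLC-MS/MS or HPLC-UV. Nonlinear mixed-effects modelling used FO estimation; individual estimates were Bayesian post hoc.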

For series [4] the following is noted: healthy volunteers, Phase I studies; cited from earlier work.

Read-outs that look alike come from different tables or passages of the source.

Regarding `Cc1ccnc2c1NC(=O)c1cccnc1N2C1CC1` [nevirapine], the “higher clearance compared with Thai and South African individuals” value in series [1] (South American HIV patients) was ~ 11%; in series [1] (Western HIV patients) it was ~28%.

Consider `CC(C)(C)NC(=O)[C@@H]1C[C@@H]2CCCC[C@@H]2CN1C[C@@H](O)[C@H](Cc1ccccc1)NC(=O)[C@H](CC(N)=O)NC(=O)c1ccc2ccccc2n1` [saquinavir], for which the “observed trough concentrations below target (MEC 0.1 mg/L), number” value in series [2] (both, human, in vivo) stood at 65. In addition, in series [2] (fasted state compared with standardized meal), the “decrease in F” value is reported as ~ 40%. Besides, in series [2] (full model), the “D1 (duration of zero-order input)” value was determined as 3.08 h, the “IIV CL/F” value turned out to be 41.4%, the “IIV D1” value is recorded as 17.8% and the “IIV V/F” value is given as 41.6%. Moreover, in series [2] (full model), the IIV lag-time stood at 46.8%, the “IOV CL/F” value was 57.3%, the “IOV V/F” value was determined as 37.3% and the Lag-time was 0.57 h. In series [2] (full model), this compound gave a Residual error additive of 0.26 mg/L and a Residual error proportional of 34.3%. Further, the V/F in series [2] (full model, 1000/100 mg bid evening dose) is 545 L. Besides, the V/F in series [2] (full model, 1000/100 mg bid morning dose) was determined as 324 L. Further, the V/F in series [2] (full model, 1600/100 mg qd) was determined as 324 L. This compound also came in with a V/F in series [2] (full model, 1600/100 mg qd Thailand) of 379 L. In addition, the V/F in series [2] (full model, 1600/100 mg qd Uganda) is 332 L. In addition, the V/F in series [2] (full model, 2000/100 mg qd) was 324 L. In series [2] (full model, Thailand), the “Individual predictions V/F” value is recorded as 195.4 L and the “Population predictions V/F” value is 371.1 L. In series [2] (full model, UK), the “Individual predictions V/F” value was 272.9 L and the “Population predictions V/F” value was 317.2 L. Moreover, in series [2] (full model, Uganda), the “Individual predictions V/F” value is 521.2 L and the “Population predictions V/F” value was 325.1 L. The “increase in F” value in series [2] (high-fat meal (66 g fat) compared with standardized meal) is on record as ~ 80%. In series [3] (Thailand), the “Individual predictions CL/F” value was 22.8 L/h, the “Individual predictions V/F” value is 184.1 L, the “Population predictions CL/F” value is reported as 26.7 L/h and the “Population predictions V/F” value is 245.9 L. Besides, in series [3] (UK), the “Individual predictions CL/F” value was 79.4 L/h, the “Individual predictions V/F” value is reported as 278.8 L, the “Population predictions CL/F” value was 89.0 L/h and the “Population predictions V/F” value is reported as 313.5 L. Besides, in series [3] (Uganda), the “Individual predictions CL/F” value is 59.0 L/h, the “Individual predictions V/F” value is recorded as 400.2 L, the “Population predictions CL/F” value is reported as 49.8 L/h and the “Population predictions V/F” value is listed as 421.0 L. Moreover, the “bioavailability F” value in series [4] was 0.039.
